Measurements reported in ChEMBL document CHEMBL3792333, “The discovery of indole derivatives as novel hepatitis C virus inhibitors” (Eur J Med Chem, 2016).
Calls of active or inactive are those of the source. No cut-off for these calls is given here.

How the values were obtained:
Hepatitis C virus [1] = test: Antiviral activity against Hepatitis C virus JFH-1 infected in human Huh7.5.1 cells measured 48 hrs post infection by luciferase reporter gene assay; assay type: functional, organism-based, Hepacivirus hominis; conditions: JFH-1, Huh-7, 48 h
Summary of the method: (§1)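 Huh7.5.1 cells were seeded and grown 24 h at 37 °C, 5% CO₂. They were then treated with serially diluted compound and infected with Renilla luciferase-linked HCV(JFH-1) reporter virus. Luminescence was read at 48 hpi, and EC₅₀ and CC₅₀ were derived from it. SI is CC₅₀/EC₅₀. Results are the mean of three independent experiments with SD.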

[2] = Cytotoxicity against human Huh7.5.1 cells infected with Hepatitis C virus JFH-1 measured 48 hrs post infection by luciferase reporter gene assay; assay type: cell-based, Huh-7; summary of the method: as §1
[3] = Selectivity index, ratio of CC50 for human Huh7.5.1 cells infected with Hepatitis C virus JFH-1 to EC50 for Hepatitis C virus JFH-1 infected in human Huh7.5.1 cells; assay type: toxicity, cell-based, Huh-7; conditions: read-out: Ratio CC50/EC50; summary of the method: as §1
Hepatitis C virus [4] = test: Antiviral activity against Hepatitis C virus JFH-1 infected in human Huh7.5.1 cells assessed as inhibition of viral entry at 2 uM treated 1 hr post infection incubated for 24 hrs by luciferase reporter gene assay; assay type: functional, organism-based; conditions: Hepacivirus hominis, Huh-7
Summary of the method: (§2)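 Huh7.5.1 cells were seeded at 3×10⁴/well in 10% FBS-DMEM and grown overnight at 37 °C, 5% CO₂. Compound was added with 100 TCID₅₀ of HCV(JFH-1) Renilla luciferase reporter virus (0 h), or at -6 to 10 hpi. Cells were incubated 24 h at 37 °C, and luciferase activity was compared with 0.5% DMSO mock cultures.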

Hepatitis C virus [5] = test: Antiviral activity against Hepatitis C virus JFH-1 infected in human Huh7.5.1 cells assessed as inhibition of viral entry at 2 uM treated immediately after viral infection incubated for 24 hrs by luciferase reporter gene assay; assay type: functional, organism-based; conditions: Hepacivirus hominis, Huh-7; summary of the method: as §2
Hepatitis C virus [6] = test: Antiviral activity against Hepatitis C virus JFH-1 infected in human Huh7.5.1 cells assessed as inhibition of viral entry at 2 uM treated 2 to 6 hrs prior infection incubated for 24 hrs by luciferase reporter gene assay; assay type: functional, organism-based; conditions: Hepacivirus hominis, Huh-7; summary of the method: as §2
Hepatitis C virus [7] = test: Antiviral activity against Hepatitis C virus JFH-1 infected in human Huh7.5.1 cells assessed as inhibition of viral RNA replication at 2 uM treated 2 to 10 hrs post infection incubated for 24 hrs by luciferase reporter gene assay; assay type: functional, organism-based; conditions: Hepacivirus hominis, Huh-7; summary of the method: as §2
Hepatitis C virus [8] = test: Antiviral activity against Hepatitis C virus JFH-1 infected in human Huh7.5.1 cells assessed as inhibition of viral RNA replication at 5 uM treated 2 to 10 hrs post infection incubated for 24 hrs by luciferase reporter gene assay; assay type: functional, organism-based; conditions: Hepacivirus hominis, Huh-7; summary of the method: as §2
Hepatitis C virus [9] = test: Antiviral activity against Hepatitis C virus JFH-1 infected in human Huh7.5.1 cells assessed as inhibition of viral entry at 5 uM treated immediately after viral infection incubated for 24 hrs by luciferase reporter gene assay; assay type: functional, organism-based; conditions: Hepacivirus hominis, Huh-7; summary of the method: as §2
Hepatitis C virus [10] = test: Antiviral activity against Hepatitis C virus JFH-1 infected in human Huh7.5.1 cells assessed as inhibition of viral entry at 5 uM treated 2 to 6 hrs prior infection incubated for 24 hrs by luciferase reporter gene assay; assay type: functional, organism-based; conditions: Hepacivirus hominis, Huh-7; summary of the method: as §2
Hepatitis C virus [11] = test: Antiviral activity against Hepatitis C virus JFH-1 infected in human Huh7.5.1 cells assessed as inhibition of viral entry at 5 uM treated 1 hr post infection incubated for 24 hrs by luciferase reporter gene assay; assay type: functional, organism-based; conditions: Hepacivirus hominis, Huh-7; summary of the method: as §2

CC1=NN(c2ccccc2)C(=O)/C1=C/c1cn(C[C@@H](O)CNCCCN2CCOCC2)c2ccccc12
EC50 (Hepatitis C virus [1]): 8.06 µM | CC50 at 48 h [2]: 21.5 µM | selectivity ratio [3]: 2.67

CC1=NN(C)C(=O)/C1=C/c1cn(CC2CO2)c2ccccc12 (centres undefined)
EC50 (Hepatitis C virus [1]): > 50 µM | CC50 at 48 h [2]: > 50 µM

CC1=NN(c2ccc(F)cc2)C(=O)/C1=C/c1cn(CC2CO2)c2ccccc12 (centres undefined)
EC50 (Hepatitis C virus [1]): 3.24 µM | CC50 at 48 h [2]: > 50 µM | selectivity ratio [3]: > 15.4

CC1=NN(c2ccccc2F)C(=O)/C1=C/c1cn(CC2CO2)c2ccccc12 (centres undefined)
EC50 (Hepatitis C virus [1]): 5.11 µM | CC50 at 48 h [2]: 30.4 µM | selectivity ratio [3]: 5.95

CC1=NN(c2cccc(F)c2)C(=O)/C1=C/c1cn(CC(O)CNCCCN2CCOCC2)c2ccccc12 (racemic)
EC50 (Hepatitis C virus [1]): 0.92 µM | CC50 at 48 h [2]: 21.5 µM | selectivity ratio [3]: 23.3

CC1=NN(c2ccc(C)cc2)C(=O)/C1=C/c1cn(CC(O)CNCCCN2CCOCC2)c2ccccc12 (racemic)
EC50 (Hepatitis C virus [1]): 1.83 µM | CC50 at 48 h [2]: 36.2 µM | selectivity ratio [3]: 19.8

CC1=NN(c2ccccc2)C(=O)/C1=C/c1cn(CC2CC2)c2ccccc12
EC50 (Hepatitis C virus [1]): 21.5 µM | CC50 at 48 h [2]: > 50 µM | selectivity ratio [3]: > 2.32

CC1=NN(c2ccc(F)cc2)C(=O)/C1=C/c1cn(C[C@@H](O)CNCCCN2CCOCC2)c2ccccc12
EC50 (Hepatitis C virus [1]): 7.12 µM | CC50 at 48 h [2]: 34.6 µM | selectivity ratio [3]: 4.86

CC1=NN(c2ccccc2)C(=O)/C1=C/c1c[nH]c2ccccc12
EC50 (Hepatitis C virus [1]): 24.5 µM | CC50 at 48 h [2]: > 50 µM | selectivity ratio [3]: > 2.03

CCCCNCC(O)Cn1cc(/C=C2/C(=O)N(c3ccccc3)N=C2C)c2ccccc21 (racemic)
EC50 (Hepatitis C virus [1]): > 50 µM | CC50 at 48 h [2]: > 50 µM

CC1=NN(c2ccc(Cl)cc2)C(=O)/C1=C/c1cn(CC(O)CNCCCN2CCOCC2)c2ccccc12 (racemic)
EC50 (Hepatitis C virus [1]): 3.42 µM | CC50 at 48 h [2]: 17.5 µM | selectivity ratio [3]: 5.12

CCCCN(CCCC)CC(O)Cn1cc(/C=C2/C(=O)N(c3ccccc3)N=C2C)c2ccccc21 (racemic)
EC50 (Hepatitis C virus [1]): > 50 µM | CC50 at 48 h [2]: > 50 µM

CC1=NN(c2ccc(C)cc2)C(=O)/C1=C/c1cn(CC2CO2)c2ccccc12 (centres undefined)
EC50 (Hepatitis C virus [1]): 3.06 µM | CC50 at 48 h [2]: 13.2 µM | selectivity ratio [3]: 4.24

CC1=NN(c2ccc(F)cc2)C(=O)/C1=C/c1cn(CC(O)CNCCCN2CCOCC2)c2ccccc12 (racemic)
EC50 (Hepatitis C virus [1]): 1.02 µM | inhibition (Hepatitis C virus [4]): Active | inhibition (Hepatitis C virus [5]): Active | CC50 at 48 h [2]: 46.5 µM | selectivity ratio [3]: 45.6 | inhibition (Hepatitis C virus [6]): Active | inhibition (Hepatitis C virus [7]): inactive

CC1=NN(c2ccccc2)C(=O)/C1=C/c1cn(CC(O)CNCCCN2CCOCC2)c2ccccc12 (racemic)
EC50 (Hepatitis C virus [1]): 2.04 µM | CC50 at 48 h [2]: 35.8 µM | selectivity ratio [3]: 17.6

CC1=NN(c2ccc(Cl)cc2)C(=O)/C1=C/c1cn(CC2CO2)c2ccccc12 (centres undefined)
EC50 (Hepatitis C virus [1]): 6.82 µM | CC50 at 48 h [2]: 35.3 µM | selectivity ratio [3]: 5.17

CC1=NN(c2cccc(F)c2)C(=O)/C1=C/c1cn(CC2CO2)c2ccccc12 (centres undefined)
EC50 (Hepatitis C virus [1]): 2.65 µM | CC50 at 48 h [2]: 25.6 µM | selectivity ratio [3]: 9.67

CC1=NN(c2ccccc2)C(=O)/C1=C/c1cn(CC(O)CNCCCCN2CCOCC2)c2ccccc12 (racemic)
EC50 (Hepatitis C virus [1]): 2.03 µM | CC50 at 48 h [2]: 8.13 µM | selectivity ratio [3]: 4

CC1=NN(c2ccccc2)C(=O)/C1=C/c1cn(CC(O)CNCCN2CCOCC2)c2ccccc12 (racemic)
EC50 (Hepatitis C virus [1]): 5.46 µM | CC50 at 48 h [2]: 42.4 µM | selectivity ratio [3]: 7.76

CC1=NN(c2ccc(C(F)(F)F)cc2)C(=O)/C1=C/c1cn(CC2CO2)c2ccccc12 (centres undefined)
EC50 (Hepatitis C virus [1]): 7.86 µM | CC50 at 48 h [2]: 40.4 µM | selectivity ratio [3]: 5.14

CC1=NN(c2cccc(F)c2)C(=O)/C1=C/c1cn(C[C@@H](O)CNCCCN2CCOCC2)c2ccccc12
EC50 (Hepatitis C virus [1]): 5.87 µM | CC50 at 48 h [2]: 23.3 µM | selectivity ratio [3]: 3.97

CC1=NN(c2ccc(F)cc2)C(=O)/C1=C/c1cn(C[C@H](O)CNCCCN2CCOCC2)c2ccccc12
EC50 (Hepatitis C virus [1]): 0.72 µM | CC50 at 48 h [2]: > 50 µM | selectivity ratio [3]: > 69.4

CC1=NN(c2ccccc2)C(=O)/C1=C/c1cn(C)c2ccccc12
EC50 (Hepatitis C virus [1]): 21.2 µM | CC50 at 48 h [2]: > 50 µM | selectivity ratio [3]: > 2.36

CC1=NN(c2ccccc2)C(=O)/C1=C/c1cn(CC(O)CNCc2ccccc2)c2ccccc12 (racemic)
EC50 (Hepatitis C virus [1]): > 50 µM | CC50 at 48 h [2]: > 50 µM

CC1=NN(c2ccccc2)C(=O)/C1=C/c1cn(C[C@H](O)CNCCCN2CCOCC2)c2ccccc12
EC50 (Hepatitis C virus [1]): 1.25 µM | CC50 at 48 h [2]: > 50 µM | selectivity ratio [3]: > 40

CC1=NN(c2ccccc2F)C(=O)/C1=C/c1cn(CC(O)CNCCCN2CCOCC2)c2ccccc12 (racemic)
EC50 (Hepatitis C virus [1]): 2.79 µM | CC50 at 48 h [2]: 34.2 µM | selectivity ratio [3]: 12.3

CC1=NN(c2cccc(C(F)(F)F)c2)C(=O)/C1=C/c1cn(CC2CO2)c2ccccc12 (centres undefined)
EC50 (Hepatitis C virus [1]): 5.94 µM | CC50 at 48 h [2]: 25.1 µM | selectivity ratio [3]: 4.23

CC1=NN(c2cccc(F)c2)C(=O)/C1=C/c1cn(C[C@H](O)CNCCCN2CCOCC2)c2ccccc12
EC50 (Hepatitis C virus [1]): 0.74 µM | CC50 at 48 h [2]: 31.1 µM | selectivity ratio [3]: 42

CC1=NN(c2cccc(C(F)(F)F)c2)C(=O)/C1=C/c1cn(CC(O)CNCCCN2CCOCC2)c2ccccc12 (racemic)
EC50 (Hepatitis C virus [1]): 2.08 µM | CC50 at 48 h [2]: 17.8 µM | selectivity ratio [3]: 8.57

CC1=NN(c2ccc(C(F)(F)F)cc2)C(=O)/C1=C/c1cn(CC(O)CNCCCN2CCOCC2)c2ccccc12 (racemic)
EC50 (Hepatitis C virus [1]): 4.63 µM | CC50 at 48 h [2]: 11.3 µM | selectivity ratio [3]: 2.44

CC1=NN(c2ccccc2)C(=O)/C1=C/c1cn(CC(O)CN2CCOCC2)c2ccccc12 (racemic)
EC50 (Hepatitis C virus [1]): 21.9 µM | CC50 at 48 h [2]: > 50 µM | selectivity ratio [3]: > 2.29

COc1ccc(N2N=C(C)/C(=C\c3cn(CC(O)CNCCCN4CCOCC4)c4ccccc34)C2=O)cc1 (racemic)
EC50 (Hepatitis C virus [1]): 2.05 µM | CC50 at 48 h [2]: 15.4 µM | selectivity ratio [3]: 7.53

CC1=NN(c2ccccc2)C(=O)/C1=C/c1cn(Cc2ccccc2)c2ccccc12
EC50 (Hepatitis C virus [1]): 17.4 µM | CC50 at 48 h [2]: > 50 µM | selectivity ratio [3]: > 2.88

CC1=NN(c2ccccc2)C(=O)/C1=C/c1cn(CC2CO2)c2ccccc12 (centres undefined)
EC50 (Hepatitis C virus [1]): 5.78 µM | CC50 at 48 h [2]: 46.3 µM | inhibition (Hepatitis C virus [8]): inactive | inhibition (Hepatitis C virus [9]): Active | selectivity ratio [3]: 8.02 | inhibition (Hepatitis C virus [10]): Active | inhibition (Hepatitis C virus [11]): Active

COc1ccc(N2N=C(C)/C(=C\c3cn(CC4CO4)c4ccccc34)C2=O)cc1 (centres undefined)
EC50 (Hepatitis C virus [1]): 2.06 µM | CC50 at 48 h [2]: 11.9 µM | selectivity ratio [3]: 5.76
